test: Toxicity liver stage against HepG2, at 10uM; format: cell-based; design: test concentration 10 uM, cell line HepG2-A16-CD81EGFP; conditions: human, HepG2-A16-CD81EGFP cells; read-out: INHIBITION
How it was run: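 Uninfected HepG2-A16-CD81EGFP cells, 3 × 10^3 per well, 1536-well, plated on prespotted compound at 10 μM final, parasite-free screening media added to match infected plates; puromycin 10 μM positive, DMSO 0.5% negative; run in parallel with 48 h PbLuc assay at 37 °C, 5% CO2; viability by CellTiter-Glo luminescence, normalized to controls.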

Compound | cytotoxicity at 10 µM
Cc1ccc(CN(CCN(C)C)Cc2c(C)nc3sccn23)o1 | 3.08%
N#Cc1cccc(C(=O)N2C[C@@H]3CC[C@H]2CN(C(=O)C2CCC2)C3)c1 | -2.5%
CN(C(=O)NCC1(CN2CCOCC2)CCCCC1)C1CC1 | -1.91%
CCS(=O)(=O)NC[C@]12COC[C@H]1CN(Cc1ccncc1)C2 | 6.01%
Cc1ccc(N2CC3(CCN(S(=O)(=O)C4CC4)C3)C2)nn1 | 10.6%
Cc1nnc2n1CCN(C(=O)CN1C(=O)CCCc3ccccc31)C2 | -11.4%
CN(C(=O)CCNC(=O)C1COc2ccccc21)c1ccccc1 (stereo unspecified) | -7.53%
Cc1nc(C2CCCN2CC(=O)NCCc2ccsc2)no1 (stereo unspecified) | -9.34%
COc1cccc2c1ccn2CCC(=O)N1CCCC(C(=O)O)C1 (stereo unspecified) | 2.11%
Fc1ccccc1CN1CCCC2(CCN(c3ncccn3)C2)C1 (stereo unspecified) | -104%
c1csc(-c2noc(CN3CCc4cncnc4C3)n2)c1 | -9.5%
Cc1ccc(CN2C[C@H]3C(=O)N(CC4CC4)C[C@@]3(C(=O)O)C2)c(F)c1F | 7.47%
Cc1cccc(-c2nc(CN3CCc4cnc(C)nc4C3)no2)c1 | -8.42%
COCc1c(Cl)cccc1NC(=O)CNC(=O)C(C)(C)C | -5.73%
Cc1noc(C)c1CN(C)C(=O)CCn1c(=O)n(C)c2ccccc21 | -6.67%
CC(C)NC1CCN(CCc2ccc3c(c2)CCO3)CC1 | -21.8%
CCc1nnc2n1CCN(C(=O)c1cnc3ccccc3n1)C2 | -7.7%
NCC1CCC(C(NC(=O)c2ccccn2)c2ccccn2)CC1 (stereo unspecified) | 2%
NS(=O)(=O)c1ccc(C(=O)N2CCCC2c2ccccc2)o1 (stereo unspecified) | -6.48%
COCCC(=O)N1CCCC(c2n[nH]cc2C)C1 (stereo unspecified) | -1.75%
COCCC(=O)N1C[C@H]2CCC[C@@]2(COC)C1 | 6.75%
COCC1CN(C(=O)Cc2cccc(F)c2)Cc2ccnn2C1 (stereo unspecified) | -73%
CC(C)N(C)CC(=O)N(C)Cc1nc(C(F)(F)F)cs1 | -2.96%

Compound | cytotoxicity at 10 µM
Cc1nn(C)c(Cl)c1S(=O)(=O)N(CC(N)=O)CC(C)C | 8.18%
O=c1cc(CNS(=O)(=O)C2CC2)nc2n1CCCN(CC1CC1)C2 | -104%
O=C(c1cc[nH]n1)N1CCc2c(nc(N3CCCCC3)[nH]c2=O)C1 | 15.5%
O=C(CCc1cscn1)N1CCCC(n2cncn2)C1 (stereo unspecified) | -3.81%
CCn1ncc2c1C(COC)N(C(=O)c1cccs1)CC2 (stereo unspecified) | -112%
CN(Cc1ccco1)[C@@H]1CN(CC2CCOCC2)C[C@@H]2CCCO[C@@H]21 | -71.1%
NC(=O)C1(c2cnccn2)CCCN1Cc1ccccn1 (stereo unspecified) | -6.36%
CN(Cc1ccco1)C(=O)CN1C(=O)c2cc(Cl)c(Cl)cc2C1=O | 1.11%
CN(CCO)Cc1nnc(C2CCN(CC(C)(C)C)CC2)n1C | 1.89%
Cc1noc(C2CCCN(C(=O)CCCNc3ncccn3)C2)n1 (stereo unspecified) | -3.92%
O=C(Cc1n[nH]c(-c2cncc(Br)c2)n1)NCc1ccccn1 | -1.39%
Cc1nsc(N2CCN(CC(=O)NCc3cccnc3)CC2)n1 | -4.52%
CN(C)c1ccc(CN2CCN(c3ccc(C#N)cc3)C(=O)C2)cn1 | -28.2%
CS(=O)(=O)Cc1ccc(CNC(=O)c2cccnc2O)cc1 | 0.481%
O=C1[C@@H]2CC[C@@H](CN(c3ncnc4ccsc34)C2)N1CC1CC1 | 15.2%
Cc1nc2cc(F)cc(C(=O)N3CCN(CC(C)O)CC3)c2nc1C (stereo unspecified) | 4.5%
COc1ccnc(CN2CC(=O)N(c3ccc(C)cc3)CC2C)c1OC (stereo unspecified) | -10.8%
NC(=O)NC(=O)CCN(Cc1ccccc1)CC1CCOCC1 | -1.86%
CC(NC(=O)Cc1cccs1)c1nnc2n1CCC2 (stereo unspecified) | -7.56%
CC(=O)c1cc(CC(=O)NCc2c(F)cccc2F)cs1 | -8.51%
CC(C)(C)C(=O)N[C@H]1CC[C@H](Nc2nccc(-c3ccncc3)n2)C1 | 5.05%
O=C(c1cnc(-c2ccccn2)s1)N1CCCC(n2cccn2)C1 (stereo unspecified) | -11.9%
c1ccc(OCc2nnc3n2CCN(Cc2ccco2)C3)nc1 | 5.5%

Compound | cytotoxicity at 10 µM
CC(=O)Nc1ncc(-c2ccc(C)cc2)[nH]1 | -4.63%
CC(C)NC(=O)c1nc2c(s1)CCCN2C(C)C | -143%
COc1cc(-c2cc(N)ncn2)cc(OC)c1OC | -5.11%
COc1cc(CNc2nc(N3CCOCC3)ns2)cc(OC)c1OC | -5.23%
O=C(CN1CCCC(O)C1)NC(=O)NCc1cccs1 (stereo unspecified) | 0.795%
CCCn1ccnc1SCC(=O)NC(Cc1ccccc1)C(C)=O (stereo unspecified) | -9.58%
CNC(=O)NC(=O)CN(Cc1ccc(C#N)cc1)Cc1cccc(F)c1 | 5.51%
CCCS(=O)(=O)N1CC(=O)N(Cc2cccc(OC)c2OC)CC(O)C1 (stereo unspecified) | -12.9%
CC(=O)N1CC(c2ncn(C(C)C)n2)c2cc(C(=O)NC3CC3)ccc21 (stereo unspecified) | 4.11%
COCc1ccccc1C(=O)NCC(O)c1ccc(Cl)s1 (stereo unspecified) | -6.63%
O=C(NC1CC1)c1cc(C(F)(F)F)cc(C(=O)NC2CC2)n1 | 9.97%
CCc1cnc(CN(C(C)=O)C2CCN(CCc3cccs3)C2)o1 (stereo unspecified) | -6.78%
CC(=O)N1CCC2(CC1)CCN(S(=O)(=O)c1ccccc1)C2 | 2.35%
O=C(NCc1ccncc1)c1nc2c(o1)CN(C(=O)c1cccnc1)C2 | 1.21%
CCCc1nc2c(c(C)c(C)n2Cc2cccnc2)c(N)c1CC | 15%
Cc1noc(C2CCN(C(=O)c3cc(Cl)c(Cl)n3C)CC2)n1 | 10.7%
O=C(NCc1cnc2n1CCN(Cc1ccoc1)C2)c1ccno1 | -93%
CN1CCN(c2cc(CNC(=O)c3ccc(=O)[nH]n3)ccn2)CC1 | -15%
Cc1ccc(C(=O)NCCNC(=O)c2cncnc2C(C)C)cc1F | 9.52%
CCc1noc(CNc2ccc(C(=O)N3CCCC(C)C3)cc2C)n1 (stereo unspecified) | -10.8%
COc1ccc(-n2ncc(C(C)NCc3cnc(SC)nc3)c2C)cc1 (stereo unspecified) | 0.423%
NC(=O)Nc1cc(Br)cnc1OCC(F)(F)F | 8.28%
CCOc1cncc(NCCc2nnc3ccccn23)n1 | 9.84%

Compound | cytotoxicity at 10 µM
Cc1noc(C)c1C(=O)N(C)C(C)c1cccnc1 (stereo unspecified) | 0.363%
Cc1nc(C)c(C)c(NCc2cnn3cccnc23)n1 | 15.5%
Cn1cc(Br)c(=O)c(NS(=O)(=O)c2ccc(Cl)cc2)c1 | -5.28%
Cc1nc(C)n(CC2CCCN(CCCc3ccccc3)C2)n1 (stereo unspecified) | -6.02%
O=C(CN1C[C@@H]2CC[C@H]1CN(Cc1ccccn1)C2)Nc1ccccc1 | -5.92%
Cc1ccnc(N2CCCC(c3nccn3C(C)C)C2)n1 (stereo unspecified) | -9.63%
COCCN(Cc1sccc1C)C(=O)c1c(O)cccc1F | -137%
CC(C)c1nc(-c2ccnc(N3CCNCC3)n2)no1 | 1.01%
O=C(CCn1ccccc1=O)Nc1ccc(F)c(Cl)c1 | 13.1%
COc1cc(N2CCC3(CCCN(C(=O)c4cnccn4)C3)C2)ncn1 (stereo unspecified) | -2.48%
Cc1noc(C)c1C(=O)NCc1ccnc(OCC(F)(F)F)c1 | -0.421%
CCn1nnc2c1C(COCCN(C)C)CN(Cc1ccco1)C2 (stereo unspecified) | 1.86%
CNC(=O)[C@@H]1C[C@H]2CN(C(=O)c3ccco3)C[C@H]2N1C | -2.85%
Cc1ccc(C(=O)Nc2ccn(CCC(N)=O)n2)cc1 | 2.42%
COCc1nc(NC(C)c2c(C)n[nH]c2C)c2cnn(C)c2n1 (stereo unspecified) | -13.4%
Cc1noc(C)c1-c1cccc(C2CCNCC2)n1 | 2.98%
CN(Cc1noc(C2CC2)n1)C1CCN(CCn2cc(C#N)cn2)C1 (stereo unspecified) | -9.1%
O=c1c(-c2ccnc(N3CCCC[C@@H]3CO)n2)cnc2sccn12 | -10.3%
Cc1cnccc1-n1nc(C(C)C)nc1CCN(C)S(C)(=O)=O | -4.05%
CC1(C)CC(N(Cc2ccccc2)Cc2ncc[nH]2)CC(C)(C)N1 | 0.385%
c1cncc(OC2CCN(CCn3cc4ccccc4n3)CC2)c1 | 1.48%
O=C(c1cnc(COc2ccccc2)nc1O)N1CCC(F)(F)CC1 | -3.11%
CN(C)CCCN(Cc1cnn(C)c1)Cc1ccco1 | 2.36%

Compound | cytotoxicity at 10 µM
Cc1ccc(NC(=O)N2CCCC(N(C)C)C2)c(Br)c1 (stereo unspecified) | -3.51%
CN(C)c1cccc(C(=O)Nc2cn(C)c(=O)n(C)c2=O)c1 | 3.34%
CCOCCCNc1nc(O)cc(C2CC(=O)N(C)C2)n1 (stereo unspecified) | 0.873%
CCc1ccc(S(=O)(=O)Nc2c(C)cccc2C(=O)O)s1 | -15.9%
FC(F)(F)C1CN(Cc2cnc3c(-c4ccccc4)cnn3c2)CCO1 (stereo unspecified) | -2.34%
O=C(c1ccnc(N2CCOC(C(F)(F)F)C2)c1)N1CCOCC1 (stereo unspecified) | 2.52%
Cn1cccc1C(=O)N1C[C@H]2CN(CCN3CCCC3)C(=O)[C@H]2C1 | -119%
Cc1cccc(CN2CC[C@@H]3[C@@H]2CCN3C(=O)Cc2cccs2)n1 | -114%
O=C(CS(=O)(=O)Cc1nnnn1C1CC1)NCC1CC1 | 16.6%
Cc1cnn(C(C)C2CC2)c1NC(=O)c1ccc(Cn2cnnn2)cc1 (stereo unspecified) | -2.06%
CC(=O)Nc1nc(C(=O)NCc2ccc(N3CCCC3)nc2)cs1 | -2.6%
CN(C)Cc1ccc(C2CCCCN2C(=O)c2cccnn2)cc1 (stereo unspecified) | -3.29%
Cc1cc(CN(C)CCN(C)c2ccccc2)no1 | -4.65%
CN1N=C(C(=O)NCCc2ccc(OC3CCCC3)cc2)CCC1=O | -1.52%
CC(C)N(CC(=O)Nc1ccc(Br)cc1Cl)Cc1cccnc1 | 17.2%
CCN(C)c1ncnc2c1CCN(Cc1ccncc1)CC2 | -10.7%
CS(=O)(=O)N1CCN(C(=O)CCn2cccn2)CC1 | -8.39%
CC(=O)N1CCN(C(=O)c2cnc(OC(C)C)c(Cl)c2)CC1 | -4.36%
O=C(NCc1ccccn1)C1=NN(c2ccccc2)C(=O)CN1 | -0.855%
